In paper PMC8649514 (Journal of the American Heart Association: Cardiovascular …, 2021):
Bridges are numbered along the chain shown (N, C = ends). Where no end group is shown, it is not given here.

What was measured:
[1] = tested on: ventricular lysates of β2‐AR transgenic mouse hearts; assay: Quantification of peptide accumulation in mouse heart lysates; type: in vivo; conditions: sulfo‐Cy5.5 cyclic peptide iv 0.5 mg/kg, 4 h, β2‐AR Tg mice; n=4 per group
[2] = tested on: heart and organs of β2‐AR transgenic mice; assay: Cardiac tracer uptake in whole organs by ex vivo NIR fluorescence imaging; parameters: species or system mouse; conditions: iv 0.5 mg/kg, 4 h, whole-organ Odyssey scan; P=0.057–0.1; n=4 per group
collagen IV = assay: Coimmunostaining of collagen IV and T peptide in human cardiac tissue; conditions: ex vivo costaining, IHD patient heart section, confocal microscopy
How it was run: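 Fresh-frozen IHD and nonfibrotic donor human heart cryosections (10 or 5 µm) were PBS-washed, blocked in 10% normal goat serum for 2 h at room temperature, and incubated 72 h at 4 °C with sulfo-Cy5.5 T peptide (0.0375 µg/mL in PBS). Collagen IV was stained with primary antibody (10 µg/mL, overnight, 4 °C) and Alexa Fluor 488 anti-rabbit secondary (2 µg/mL). Nuclei were stained with Hoechst (5 µg/mL), and images were taken by confocal microscopy at ×20.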

Substance | amount of peptide per gram tissue, left vs right transgenic ventricle [1] | peptide accumulation in kidneys and lungs, fibrotic vs nontransgenic mice [2] | overlap with collagen IV in human cardiac tissue (collagen IV)
GKWHCTTKFPHHYCLYG (disulfide 5-14 (inferred)) [cyclic peptide] | twice | near‐significant enhancement | 
TLTYTWS [T peptide] |  |  | high degree of overlap
